Assay results: ChEMBL document CHEMBL1177701, “Synthesis, biological evaluation, and structure-activity relationships of dithiolethiones as inducers of cytoprotective phase 2 enzymes” (J Med Chem, 2010)
The source made the active and inactive calls. The calls are words filed in the database; no cut-off is given here.

Assays:
[1] = test system: NBT2; assay: Induction of GST-alpha protein expression in rat NBT2 cells after 24 hrs by Western blot analysis; type: functional, cell-based
Method in brief: (§1)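 NBT-II rat bladder carcinoma cells grown in MEM with 10% FBS. Plated overnight, then exposed to compound at 25 or 50 µM for 24 h, with 0.1% DMSO final. Cells trypsinized, lysed with 1 mM PMSF and sonicated. 25-40 µg protein taken for Western blot, GAPDH as loading control. At least two experiments.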

[2] = test system: Rattus norvegicus; assay: Ex vivo induction of NQO1 in Sprague-Dawley rat colon at 7.5 umol/kg/day, po for 10 days measured on day 11 relative to control; type: functional
Method in brief: (§2)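 Organs taken from the same rats used for the bladder study: female Sprague-Dawley, compound at 7.5 µmol/kg/day by gavage or soya oil for 10 days, killed on day 11. GI contents rinsed out under cold water and tissues stored at −80°C. Homogenized in 0.2% Triton X-100 and centrifuged. Supernatant NQO1 activity measured by the Ernster method, expressed as treated/control.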

[3] = test system: NBT2; assay: Induction of GST-mu protein expression in rat NBT2 cells after 24 hrs by Western blot analysis; type: functional, cell-based; method in brief: as §1
[4] = test system: Rattus norvegicus; assay: Ex vivo induction GST-alpha protein expression in Sprague-Dawley rat bladder at 7.5 umol/kg/day, po for 10 days measured on day 11 by Western blot analysis; type: functional, organism-based
Method in brief: (§3)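 Female Sprague-Dawley rats, 3 per group, gavaged once daily with compound at 7.5 µmol/kg or soya oil vehicle for 10 days. Killed on day 11. Bladder homogenized in 10 mM Tris-HCl pH 7.4, 0.25 M sucrose, 1 mM PMSF, 1 µg/ml leupeptin. 25-40 µg protein run by SDS-PAGE, then Western blot, with GAPDH as loading control.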

[5] = test system: Rattus norvegicus; assay: Ex vivo induction of NQO1 in Sprague-Dawley rat stomach at 7.5 umol/kg/day, po for 10 days measured on day 11 relative to control; type: functional; method in brief: as §2
[6] = test system: Rattus norvegicus; assay: Ex vivo induction GST-pi protein expression in Sprague-Dawley rat bladder at 7.5 umol/kg/day, po for 10 days measured on day 11 by Western blot analysis; type: functional, organism-based; method in brief: as §3
[7] = test system: Rattus norvegicus; assay: Ex vivo induction of NQO1 in Sprague-Dawley rat jejunum at 7.5 umol/kg/day, po for 10 days measured on day 11 relative to control; type: functional; method in brief: as §2
[8] = test system: Rattus norvegicus; assay: Ex vivo induction of NQO1 in Sprague-Dawley rat ileum at 7.5 umol/kg/day, po for 10 days measured on day 11 relative to control; type: functional; method in brief: as §2
[9] = molecular target: T1, Nuclear factor erythroid 2-related factor 2 (Rattus norvegicus) (UniProt O54968); assay: Induction of Nrf in wild type rat NBT2 cells at 25 uM after 24 hrs Western blot analysis; type: functional, cell-based
T1 sequence (whole entry): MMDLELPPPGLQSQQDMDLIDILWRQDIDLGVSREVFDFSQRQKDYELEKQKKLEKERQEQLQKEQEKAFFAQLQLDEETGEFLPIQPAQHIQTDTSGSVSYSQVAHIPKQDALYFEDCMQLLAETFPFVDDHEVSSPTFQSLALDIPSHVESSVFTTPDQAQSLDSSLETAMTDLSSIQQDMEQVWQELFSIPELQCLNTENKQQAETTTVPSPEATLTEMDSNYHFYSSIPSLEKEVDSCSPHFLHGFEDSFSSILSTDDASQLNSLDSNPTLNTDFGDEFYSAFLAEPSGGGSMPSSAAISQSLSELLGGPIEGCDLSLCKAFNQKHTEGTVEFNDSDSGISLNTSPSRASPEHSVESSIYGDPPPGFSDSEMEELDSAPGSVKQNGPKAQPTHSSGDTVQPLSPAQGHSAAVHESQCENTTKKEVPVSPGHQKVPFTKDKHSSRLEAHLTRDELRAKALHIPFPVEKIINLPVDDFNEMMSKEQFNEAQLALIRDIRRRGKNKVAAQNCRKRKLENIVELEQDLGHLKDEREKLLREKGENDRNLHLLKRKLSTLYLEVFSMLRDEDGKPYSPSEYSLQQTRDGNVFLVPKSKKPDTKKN
Method in brief: (§4)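 NBT-II cells transfected with Nrf2 stealth RNAi or control RNAi (0.584 nmol per dish, lipofectamine 2000) for 48 h. Then treated with compound at 25 µM or vehicle for 24 h, with 0.1% DMSO final. Lysates analyzed by Western blot for Nrf2, GCL, GST-α, GST-μ and NQO1, with GAPDH as loading control.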

[10] = molecular target: T1, Nuclear factor erythroid 2-related factor 2 (Rattus norvegicus); assay: Induction of Nrf-mediated GST-alpha protein expression in wild type rat NBT2 cells at 25 uM after 24 hrs Western blot analysis; type: functional, cell-based; method in brief: as §4
[11] = test system: NBT2; assay: Induction of GST-pi protein expression in rat NBT2 cells at 25 to 50 uM after 24 hrs by Western blot analysis; type: functional, cell-based; method in brief: as §1
[12] = molecular target: T1, Nuclear factor erythroid 2-related factor 2 (Rattus norvegicus); assay: Induction of Nrf-mediated NQO1 protein expression in wild type rat NBT2 cells at 25 uM after 24 hrs Western blot analysis; type: functional, cell-based; method in brief: as §4
[13] = test system: NBT2; assay: Induction of GST-alpha protein expression in Nrf gene knockout rat NBT2 cells at 25 uM after 24 hrs Western blot analysis; type: functional, cell-based; method in brief: as §4
[14] = test system: Rattus norvegicus; assay: Ex vivo induction of NQO1 in Sprague-Dawley rat duodenum at 7.5 umol/kg/day, po for 10 days measured on day 11 relative to control; type: functional; method in brief: as §2
[15] = molecular target: T1, Nuclear factor erythroid 2-related factor 2 (Rattus norvegicus); assay: Induction of Nrf-mediated GCL protein expression in wild type rat NBT2 cells at 25 uM after 24 hrs Western blot analysis; type: functional, cell-based; method in brief: as §4
[16] = test system: NBT2; assay: Induction of NQO1 protein expression in Nrf gene knockout rat NBT2 cells at 25 uM after 24 hrs Western blot analysis; type: functional, cell-based; method in brief: as §4
[17] = test system: NBT2; assay: Induction of GCL protein expression in rat NBT2 cells at 25 to 50 uM after 24 hrs by Western blot analysis; type: functional, cell-based; method in brief: as §1
[18] = test system: Rattus norvegicus; assay: Ex vivo induction of NQO1 in Sprague-Dawley rat bladder at 7.5 umol/kg/day, po for 10 days measured on day 11 relative to control; type: functional
Method in brief: (§5)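 Female Sprague-Dawley rats, 6 per group, gavaged with compound at 7.5 µmol/kg/day or soya oil for 10 days and killed on day 11. Bladder homogenized in ice-cold 0.2% Triton X-100 and cleared by centrifugation. NQO1 activity measured by the Ernster method, GST by the Habig method. Reported as treated/control mean ± SEM, ANOVA with Student-Newman-Keuls test.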

[19] = test system: NBT2; assay: Induction of GST-mu protein expression in Nrf gene knockout rat NBT2 cells at 25 uM after 24 hrs Western blot analysis; type: functional, cell-based; method in brief: as §4
[20] = test system: NBT2; assay: Induction of Nrf protein expression in Nrf gene knockout rat NBT2 cells at 25 uM after 24 hrs Western blot analysis; type: functional, cell-based; method in brief: as §4
[21] = test system: Rattus norvegicus; assay: Ex vivo induction of NQO1 in Sprague-Dawley rat liver at 7.5 umol/kg/day, po for 10 days measured on day 11 relative to control; type: functional; method in brief: as §2
[22] = test system: NBT2; assay: Induction of GCL protein expression in Nrf gene knockout rat NBT2 cells at 25 uM after 24 hrs Western blot analysis; type: functional, cell-based; method in brief: as §4
[23] = test system: Rattus norvegicus; assay: Ex vivo induction of GST in Sprague-Dawley rat bladder at 7.5 umol/kg/day, po for 10 days measured on day 11 relative to control; type: functional; method in brief: as §5
[24] = test system: Rattus norvegicus; assay: Ex vivo induction of NQO1 in Sprague-Dawley rat lung at 7.5 umol/kg/day, po for 10 days measured on day 11 relative to control; type: functional; method in brief: as §2
[25] = test system: Rattus norvegicus; assay: Ex vivo induction GST-mu protein expression in Sprague-Dawley rat bladder at 7.5 umol/kg/day, po for 10 days measured on day 11 by Western blot analysis; type: functional, organism-based; method in brief: as §3
[26] = test system: Rattus norvegicus; assay: Ex vivo induction of NQO1 in Sprague-Dawley rat kidney at 7.5 umol/kg/day, po for 10 days measured on day 11 relative to control; type: functional; method in brief: as §2
[27] = molecular target: T1, Nuclear factor erythroid 2-related factor 2 (Rattus norvegicus); assay: Induction of Nrf-mediated GST-mu protein expression in wild type rat NBT2 cells at 25 uM after 24 hrs Western blot analysis; type: functional, cell-based; method in brief: as §4
[28] = test system: Rattus norvegicus; assay: Ex vivo induction GCL protein expression in Sprague-Dawley rat bladder at 7.5 umol/kg/day, po for 10 days measured on day 11 by Western blot analysis; type: functional, organism-based; method in brief: as §3
[29] = test system: NBT2; assay: Induction of NQO1 protein expression in rat NBT2 cells after 24 hrs by Western blot analysis; type: functional, cell-based; method in brief: as §1

COC(=O)c1cssc1=S
Activity [1]: Dose-dependent effect | fold change (FC) [2]: 0.89 | Activity [3]: Dose-dependent effect | Activity [4]: Active | fold change (FC) [5]: 2.36 | Activity [6]: inactive | fold change (FC) [7]: 1.13 | fold change (FC) [8]: 0.95 | Activity [9]: Active | Activity [10]: Active | Activity [11]: inactive | Activity [12]: Active | Activity [13]: inactive | fold change (FC) [14]: 1.17 | Activity [15]: Active | Activity [16]: inactive | Activity [17]: Active | fold change (FC) [18]: 5.05 | Activity [19]: inactive | Activity [20]: inactive | fold change (FC) [21]: 1.07 | Activity [22]: inactive | fold change (FC) [23]: 2.69 | fold change (FC) [24]: 1.07 | Activity [25]: Active | fold change (FC) [26]: 1.45 | Activity [27]: Active | Activity [28]: Active | Activity [29]: Dose-dependent effect
